Compound activity from PubChem BioAssay.
The list is not random: actives were taken first. Their share in the collection is about 3.2%.
UBC13 polyUb – blocks human UBC13 polyubiquitin chain formation; 330,000 tested, 0.47% active; inhibition, % at 20 µM; P61088; AID 485273; TR-FRET; in the data active means inhibition above about 45%, passing the limit was not always enough
MEKK2 mut-MEK5 – signal of MEK5 binding to mutant human MEKK2 PB1 domain | percent response, % at 10 µM | bead flow cytometry, Alexa488-MEK5 binding to MEKK2 mutant | 290,000 tested, 0.35% active; in the data active means percent response above about 24%, passing the limit was not always enough
MEKK2wt PB1 HTS – raises or lowers MEK5 binding to wildtype human MEKK2 PB1 domain | bead flow cytometry, Alexa488-MEK5 binding to MEKK2 WT; actives lie on both sides | binding response (% of control), % at 10 µM | 290,000 tested, 1.1% active | AID 1531; in the data active means binding response below about 67% or above about 130%
Apaf-1 inh – inhibitors of human Apaf-1 apoptosome | O14727 | reconstituted apoptosome caspase-3 activity, DEVD-Rh110 fluorescence | inhibition, % at 20 µM | 330,000 tested, 0.71% active; active means inhibition of at least 40% at 20 µM;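 further: plate controls were DMSO wells for no effect and DEVD-CHO caspase inhibitor wells for full effect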
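Material: reconstituted apoptosome with Apaf-1, cytochrome c, caspase-9, procaspase-3, dATP. Technique: Rh110 fluorescence intensity. Buffer or medium: pH 7.5 Hepes buffer with CHAPS, BSA, DTT. Times: 30 min plus 50 min, RT.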
Pemphigus Ab inh – blocks pemphigus antibody binding to human desmoglein-3. P32926. DSG3-coupled beads, scFv-anti-DSG3-GFP binding, flow cytometry; hits give low values. binding (percent of control), % at 10 µM. 310,000 tested, 0.48% active;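 active means binding more than 3 SD below its plate's average and above zero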;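 further: hits lower antibody fragment binding to DSG3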
Target sequence (P32926 whole entry, looked up, the tested form may be a part): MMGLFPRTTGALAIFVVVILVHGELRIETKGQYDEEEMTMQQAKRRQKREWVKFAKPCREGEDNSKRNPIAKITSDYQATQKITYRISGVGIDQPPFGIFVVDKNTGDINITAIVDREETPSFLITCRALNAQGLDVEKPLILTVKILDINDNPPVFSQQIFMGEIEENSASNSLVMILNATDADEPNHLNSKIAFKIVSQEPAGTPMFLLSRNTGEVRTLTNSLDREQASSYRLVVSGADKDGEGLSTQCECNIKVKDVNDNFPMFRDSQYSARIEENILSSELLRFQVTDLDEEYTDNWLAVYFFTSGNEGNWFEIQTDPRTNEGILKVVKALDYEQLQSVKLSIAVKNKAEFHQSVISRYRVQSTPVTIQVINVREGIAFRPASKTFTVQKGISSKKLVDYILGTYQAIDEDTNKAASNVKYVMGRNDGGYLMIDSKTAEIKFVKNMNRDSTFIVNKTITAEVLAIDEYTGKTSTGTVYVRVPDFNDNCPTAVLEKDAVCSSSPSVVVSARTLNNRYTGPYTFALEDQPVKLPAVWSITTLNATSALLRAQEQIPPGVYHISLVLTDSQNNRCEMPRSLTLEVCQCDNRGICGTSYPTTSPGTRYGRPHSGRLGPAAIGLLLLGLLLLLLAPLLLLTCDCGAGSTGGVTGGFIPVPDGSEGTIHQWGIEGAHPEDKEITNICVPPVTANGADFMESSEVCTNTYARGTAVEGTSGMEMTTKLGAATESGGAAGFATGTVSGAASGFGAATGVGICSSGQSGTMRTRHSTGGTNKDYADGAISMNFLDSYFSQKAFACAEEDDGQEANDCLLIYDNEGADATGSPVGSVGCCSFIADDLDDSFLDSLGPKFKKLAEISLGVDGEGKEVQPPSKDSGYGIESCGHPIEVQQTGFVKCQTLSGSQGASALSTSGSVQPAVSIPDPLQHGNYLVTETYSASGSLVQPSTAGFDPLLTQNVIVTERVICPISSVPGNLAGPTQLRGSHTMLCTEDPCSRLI
MEKK3 PB1 HTS – modulators (inhibitors or enhancers) of MEK5 binding to human MEKK3 PB1 domain; Q99759; bead-based flow cytometry, Alexa488-MEK5 binding to MEKK3; actives lie on both sides; 0 = blocked by unlabeled MEK5, 100 = vehicle; binding response (% of control), % at 10 µM; 290,000 tested, 1.4% active; AID 1529;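 active means binding response more than 3 SD above or below the average of its plate-row segment, actives on both sides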;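 further: Alexa488 bead fluorescence after subtracting the streptavidin-only scavenger bead signal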
MEKK2wt confirm – raises or lowers MEK5 binding to wildtype human MEKK2, retest; AID 1892; 5,900 tested, 2.4% active; shares compounds with MEKK3 PB1 HTS; binding response (% of control), % at 10 µM; bead flow cytometry, Alexa488-MEK5 binding to MEKK2 WT; actives lie on both sides; in the data active means binding response below about 16% or above about 210%; inactive means in between
MEKK2mut-MEK5 – signal of MEK5 binding to mutant human MEKK2, retest. shares compounds with MEKK3 PB1 HTS. bead flow cytometry, Alexa488-MEK5 binding to MEKK2 mutant. percent response, % at 10 µM. 5,900 tested, 2% active; in the data active means percent response mostly above about 71%, no sharp cut-off; inactive means mostly below about 38%;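 further: higher means compound restores mutant binding toward wildtype level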
MEKK3 confirm – confirmation of inhibitors of MEK5 binding to human MEKK3; shares compounds with MEKK3 PB1 HTS; bead flow cytometry, Alexa488-MEK5 binding to MEKK3; hits give low values; binding response (% of control), % at 10 µM; 5,900 tested, 1.8% active;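 active means binding response below 72% of control, or above a set upper limit, though filed actives all read lower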;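 further: 100% = DMSO only wells and 0% = binding blocked by excess unlabeled MEK5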
Casp3 counter – counter-screen for UBC13 inhibitors: human caspase-3 inhibition; Recombinant caspase-3, Caspase-Glo 3/7 luminescence, 60 min; 1,400 tested, 4% active; inhibition, % at 20 µM; shares compounds with UBC13 polyUb;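 active means mean inhibition across replicates above about 26%, limit read from the data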;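 further: plate controls were DMSO with caspase-3 for no effect and DMSO wells lacking enzyme for full effect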
UBC13 conf – confirmation of human UBC13 polyubiquitin inhibitors. shares compounds with UBC13 polyUb. UBC13 polyubiquitination, TR-FRET, biochemical. inhibition, % at 10 µM. 1,400 tested, 68% active. AID 488859; in the data active means inhibition above about 45%
Apaf-1 inh conf – Apaf-1 inhibition, single-dose confirmed | shares compounds with Apaf-1 inh | reconstituted apoptosome, caspase-3 DEVD-Rh110 fluorescence | inhibition, % at 20 µM | 1,800 tested, 25% active | AID 504614;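 active means mean inhibition of at least 40% at 20 µM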;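 further: plate controls were DMSO wells for no effect and DEVD-CHO caspase inhibitor control wells for full effect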
Rh110 quench – interferes with Rh110 fluorescence, flagging false Apaf-1 inhibitors; AID 504615; shares compounds with Apaf-1 inh; Rh110 fluorescence interference, quenched caspase reaction; activation (fluorescence interference), % at 20 µM; 1,800 tested, under 10 active;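 active means signal rise of 40% or more at 20 µM, treated as a fluorescence artifact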
Apaf1 inh interf – Apaf-1 inhibitor counter-screen fluorescence artifact; shares compounds with Apaf-1 inh; fluorescence interference counterscreen, Apaf-1 assay format; IC50, µM; 460 tested, under 10 active; call rule not given here
Active calls of the source: *; nt = not tested or not shown; ! = not confirmed by another sample; [ ] = dose if it differs, or a comment.

SMILES | UBC13 polyUb | MEKK2 mut-MEK5 | MEKK2wt PB1 HTS | Apaf-1 inh | Pemphigus Ab inh | MEKK3 PB1 HTS | MEKK2wt confirm | MEKK2mut-MEK5 | MEKK3 confirm | Casp3 counter | UBC13 conf | Apaf-1 inh conf | Rh110 quench | others
C#CCOCCOCCOCCNc1nc(N2CCN(C(=O)[C@H](Cc3cc4ccccc4[nH]3)n3cc([C@@H](N)CC(C)C)nn3)CC2)nc(N2CCN(C(=O)[C@H](Cc3cc4ccccc4[nH]3)n3cc([C@@H](N)CC(C)C)nn3)CC2)n1 | 106* | 112* | 258* | 71* | 117 | 118 | 289* | 132* | 112 | -1 | 105* | 25 | 20
C[C@@H]1CN([C@H](C)CO)C(=O)CCCn2nncc2CO[C@H]1CN(C)Cc1ccc(-c2ccccc2)cc1 | nt | nt | nt | nt | 109 | nt | nt | nt | nt | nt | nt | nt | nt
C[C@@H]1CN([C@H](C)CO)C(=O)CCCn2nncc2CO[C@H]1CN(C)C(=O)Nc1ccc(N2CCN(C)CC2)cc1 | nt | nt | nt | nt | 113 | nt | nt | nt | nt | nt | nt | nt | nt
C#CCOCCOCCOCCNc1nc(N2CCN(C(=O)[C@H](Cc3cc4ccccc4[nH]3)n3cc([C@@H](N)C(C)CC)nn3)CC2)nc(N2CCN(C(=O)[C@H](CCCCN)n3cc([C@@H](N)CC(C)C)nn3)CC2)n1 (stereo partly specified) | 98* | 95* | 247* | 41* | nt | 111 | 232* | 89* | 113 | -2 | 116* | 7 | 7
CCCCCCCCCCOC(=O)Cn1c(COc2ccccc2OC)[n+](C)c2ccccc21 | 64* | 61* | 238* | 71* | 120 | 111 | 251* | 141* | 112 | 1 | 68* | 65* | 34 | Apaf1 inh interf=>100
Nc1cc(C(=O)OCC(=O)N2CCC(Cc3ccccc3)CC2)ccc1Cl | 12 | nt | nt | 19 | 90 | nt | nt | nt | nt | nt | nt | nt | nt
CCOC(=O)C1=C(c2ccccc2)NC(N)=NC1c1ccc(OCc2ccc(C(=O)OC)cc2)cc1 (stereo unspecified) | 55* | 49 | 194* | 61* | 109 | 109 | 260* | 76* | 112 | -4 | 92* | 62* | -8 | Apaf1 inh interf=>100
O=C1CCc2ccc(OCCCCN3CCN(c4cccc(Cl)c4Cl)CC3)cc2N1 | 35 | 15 | 177*! | 43* | 107 | 113 | 1.0*[inhibitor] | -29 | 1.0* | nt | nt | 18 | 8
CC(=O)[C@]1(O)Cc2c(O)c3c(c(O)c2[C@@H](O[C@H]2C[C@H](N)[C@H](O)[C@H](C)O2)C1)C(=O)c1ccccc1C3=O | -406 | 30* | 25* | 47* | nt | 105 | 104 | 2 | 101 | nt | nt | 15 | -32
CN1CCN(c2ccc(NC(=O)c3ccc(-c4ccc(Br)cc4)o3)cc2)CC1 | 44 | 35 | 168* | 45* | 104 | 99 | 173 | 38 | 104 | nt | nt | 42* | -2 | Apaf1 inh interf=>100
C=CCNC(=S)N/N=C(\C)c1cccc(NC(C)=O)c1 | -4 | -2 | 99 | 4 | 95 | 99 | nt | nt | nt | nt | nt | nt | nt
COC(=O)CCC(=O)OC1(C)C(=O)C2=CN(C3CCCC3)C(c3ccc(OC)cc3)=CC2=C(Br)C1=O (stereo unspecified) | -92 | -23 | -8.0*[inhibitor] | 64* | 88 | 47*[inhibitor] | 88 | 0 | 88 | nt | nt | 77* | 5 | Apaf1 inh interf=>100
Cc1ccc2nc(-c3ccc(NC(=S)NC4CC(C)(C)NC(C)(C)C4)cc3)sc2c1 | 91* | 74* | 235* | 50* | 106 | 107 | 218* | 90* | 92 | 11 | 96* | 42* | 10 | Apaf1 inh interf=>100
CN(C)CCCN1c2ccccc2Sc2ccc(Cl)cc21 | 18 | 13 | 153* | 42* | 112 | 102 | 149 | 27 | 107 | nt | nt | 16 | 8
C#CCOCCOCCOCCNc1nc(N2CCN(C(=O)[C@H](Cc3ccc(O)cc3)n3cc([C@@H](N)C(C)CC)nn3)CC2)nc(N2CCN(C(=O)[C@H](Cc3cc4ccccc4[nH]3)n3cc([C@@H](N)CC(C)C)nn3)CC2)n1 (stereo partly specified) | 76* | 73* | 224* | 47* | nt | 117 | 231* | 117* | 115 | -4 | 56* | 1 | 3
N#Cc1ccc(NC(=S)NC(=O)C2CCCCC2)cc1 | 0 | nt | nt | 8 | 110 | nt | nt | nt | nt | nt | nt | nt | nt
COc1ccc(CCNC(=O)CC(=O)N/N=C\c2ccc(OCC(N)=O)cc2)cc1OC | nt | nt | nt | nt | 98 | nt | nt | nt | nt | nt | nt | nt | nt
FC(F)(F)c1cc(CCN2CCNC[C@@H]2Cc2ccccc2)cc(C(F)(F)F)c1 | 64* | 15 | 146* | 57* | 115 | 113 | 136 | 39 | 111 | 0 | 51* | 21 | 8
CCN(CC)CCOC(=O)c1ccc(N/C=C(/C#N)c2nc(-c3cc4ccccc4oc3=O)cs2)cc1 | 114* | -44 | 36*[inhibitor] | 54* | 91 | 15*[inhibitor] | 14*[inhibitor] | -29 | 13* | 1 | 132* | 61* | 9 | Apaf1 inh interf=>100
